Data on five molecules can be found in article PMC3447108 (Bioconjugate chemistry, 2012).

Read-outs that look alike come from different tables or passages of the source.

Data set [1] relates to RGC-5 cells. In words: Induction of apoptosis and probe activation by cytotoxic agents. The format is cell-based, mouse.
Data set [2] relates to RGC-5 cells. In words: Staurosporine differentiation and morphology of RGC-5 cells. The format is cell-based, mouse.
The next data set has as its target T1, caspase 3 (Homo sapiens, UniProt P42574).
T1 sequence (P42574 29-175 limits assumed): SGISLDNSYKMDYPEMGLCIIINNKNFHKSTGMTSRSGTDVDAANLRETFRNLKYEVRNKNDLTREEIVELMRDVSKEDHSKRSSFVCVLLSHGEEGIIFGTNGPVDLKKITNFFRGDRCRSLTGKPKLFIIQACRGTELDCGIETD
T1 sequence (P42574 176-277 limits assumed): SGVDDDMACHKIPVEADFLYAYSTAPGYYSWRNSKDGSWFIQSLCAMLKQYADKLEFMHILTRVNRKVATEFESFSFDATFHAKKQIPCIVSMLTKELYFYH
As to the kind of experiment: Caspase 3 probe cleavage. The format is biochemical. To be noted: HEPES buffer pH 7.4, 10 mM DTT, 37°C, 640/680 nm. An outline of the steps:
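Human recombinant caspase 3 (E. coli-expressed; 50 U, 1.4 × 10−6 mg) is pre-equilibrated for 10 min at 37°C in the stated buffer with 0.1% CHAPS, 10% glycerol and 1 mM EDTA. Quenched test compound (2 µM solution) is added, and fluorescence is read continuously for 30 min at 37°C. Signals are background-subtracted and normalized to enzyme mass. Initial 0–5 min rates come from linear fits; Km and kcat come from nonlinear regression of cleavage rates.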

The subject of data set [3] is RGC-5 cells. In words: Non-target activation in healthy cells, LysoTracker co-localization. The format is cell-based, mouse.
Data set [4] relates to RGC-5 cells. The format is cell-based, mouse. Conditions: FITC-annexin V; compared to 3 with Alexa Fluor 647-annexin V; data not shown. An outline of the steps:
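RGC-5 cells are grown in phenol-free DMEM with 10% FBS at 37°C and 5% CO2. They are given 5 µM staurosporine in growth medium for 3 h, then co-incubated for 30 min with up to 10 µM quenched test compound plus FITC-annexin V. Propidium iodide (500 nM) is added for 5 min. Cells are rinsed three times in phenol-free medium and imaged by fluorescence microscopy.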

In data set [5] the test system is retinal ganglion cell apoptosis. Conditions: directly applied into the vitreous humor; models of RGC degeneration; ref [6],[10]; cited from earlier work.
For data set [6] the following is noted: in vivo; cited from earlier work.
For data set [7], the system named is RGC-5 cells. In words: NMDA / glutamate excitotoxicity model. The format is cell-based, mouse. Conditions: native and SS-differentiated; up to 5 mM, up to 48 hrs; data not shown.
Setting [8] is: Figures 5–7, S9, S10 (ionomycin), Figure 6 (SS), doxorubicin data not shown.

Take `C[C@H](CCC(=O)O)C[C@H](C)C[C@H](C)C(=O)/C=C(\O)[C@H](C)C[C@H](C)C/C=C/[C@@H](C)[C@@H](O)[C@@H](C)[C@@H](O)C[C@@H]1CC[C@@](C)([C@H]2CC[C@@](C)([C@@H](C)O)O2)O1` [ionomycin]: in the data set on RGC-5 cells [1] (setting [8]), the “apoptosis and probe activation upon treatment” value is “readily observed”.

On to `CN[C@@H]1C[C@H]2O[C@@](C)([C@@H]1OC)n1c3ccccc3c3c4c(c5c6ccccc6n2c5c31)C(=O)NC4` [SS, staurosporine], for which the “time to differentiation morphology” value with RGC-5 cells [2] (0.5 µM SS, 37°C, bright field microscopy) was at most 1 hour. In addition, in the data set on RGC-5 cells [2] (SS, room temperature), the “time to completion of morphological changes” value is “approximately 2 hours”. In the data set on RGC-5 cells [2] (concentrations exceeding the value), the “toxic concentration (blebbing and disruption of neurite morphology)” value was “exceeding 2 µM”. In addition, the “apoptosis and probe activation upon treatment” value in the data set with RGC-5 cells [1] (setting [8]) was “readily observed”.

As for “(kkkrkv) linked to a cleavage sequence consisting of L amino acids (KDEVDAPC) [compound 1]”, in the data set with caspase 3, the kcat/Km is on record as 435 (FU min^−1 µM^−1)/nM. Also, the “probe signal in healthy cells” value with RGC-5 cells [3] (2 hr exposure, fluorescence microscopy) is reported as “no significant probe signal”. The “Pearson’s coefficient, LysoTracker compartments and activated probe” value in the data set with RGC-5 cells [3] (SS-differentiated RGC-5 cells, 3 hrs) turned out to be 0.612; in the data set on RGC-5 cells [3] (native RGC-5 cells, 3 hrs) it was 0.566. Moreover, the “punctate probe signal in LysoTracker-labeled compartments” value in the data set on RGC-5 cells [3] (healthy native and SS-differentiated RGC-5 cells, 3 hrs) is given as “delayed appearance of punctate signal”. In the data set with RGC-5 cells [4], the “coincidence of probe activation with annexin V binding” value is “Identical results”. The “detection of RGC apoptosis in vivo” value in data set [5] is “detect RGC apoptosis in models of RGC degeneration in vivo”. Besides, the systemic toxicity result in data set [6] is “without the systemic toxicity of the HIV-1 Tat sequence”.

On to `CN[C@H](CC(=O)O)C(=O)O` [NMDA], for which, in the data set on RGC-5 cells [7], the loss in viability entry is “no loss in viability”.

As to `COc1cccc2c1C(=O)c1c(O)c3c(c(O)c1C2=O)C[C@@](O)(C(=O)CO)C[C@@H]3O[C@H]1C[C@H](N)[C@H](O)[C@H](C)O1` [doxorubicin], the “apoptosis and probe activation upon treatment” value with RGC-5 cells [1] is recorded as “readily observed”.
